Calls of active or inactive are those of the source. The calls are words filed in the database; no cut-off is given here.
Experiments:
[1] = system: PANC-1; assay: CYtotoxicity against human PANC1 cells by MTS assay; assay type: functional, cell-based
Method in brief: (§1)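 Cells seeded at 2×10^3/well, exposed to DMSO or 0.01, 0.1, 1, 5, 10 and 100 μM compound for 72 h. MTS reagent added, then OD at 550 nm read after 1 h at 37 °C. Quadruplicate wells per concentration.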

[2] = system: MCF7; assay: CYtotoxicity against ER-positive human MCF7 cells by MTS assay; assay type: functional, cell-based; method in brief: as §1
[3] = system: MDA-MB-231; assay: CYtotoxicity against ER-negative human MDA-MB-231 cells by MTS assay; assay type: functional, cell-based; method in brief: as §1
[4] = system: ASPC1; assay: CYtotoxicity against human AsPC1 cells by MTS assay; assay type: functional, cell-based; method in brief: as §1
[5] = system: MDA-MB-231; assay: Induction of apoptosis in human MDA-MB-231 cells assessed as dead cells at 1 uM after 48 hrs by annexin V-based flow cytometry (reference value: 0.24 %); assay type: functional
[6] = system: MDA-MB-231; assay: Cell cycle arrest in human MDA-MB-231 cells assessed as accumulation at S phase after 24 hrs by flow cytometry; assay type: functional, cell-based
[7] = system: MDA-MB-231; assay: Induction of apoptosis in human MDA-MB-231 cells assessed as early apoptotic cells at 5 uM after 48 hrs by annexin V-based flow cytometry (reference value: 4.16 %); assay type: functional
[8] = molecular target: Signal transducer and activator of transcription 3 (Homo sapiens) (UniProt P40763); assay: Inhibition of total STAT3 protein expression in human MDA-MB-231 cells at 5 uM after 24 hrs by Western blot analysis; assay type: cell-based
Chain of Signal transducer and activator of transcription 3 (Homo sapiens) (P40763 whole entry): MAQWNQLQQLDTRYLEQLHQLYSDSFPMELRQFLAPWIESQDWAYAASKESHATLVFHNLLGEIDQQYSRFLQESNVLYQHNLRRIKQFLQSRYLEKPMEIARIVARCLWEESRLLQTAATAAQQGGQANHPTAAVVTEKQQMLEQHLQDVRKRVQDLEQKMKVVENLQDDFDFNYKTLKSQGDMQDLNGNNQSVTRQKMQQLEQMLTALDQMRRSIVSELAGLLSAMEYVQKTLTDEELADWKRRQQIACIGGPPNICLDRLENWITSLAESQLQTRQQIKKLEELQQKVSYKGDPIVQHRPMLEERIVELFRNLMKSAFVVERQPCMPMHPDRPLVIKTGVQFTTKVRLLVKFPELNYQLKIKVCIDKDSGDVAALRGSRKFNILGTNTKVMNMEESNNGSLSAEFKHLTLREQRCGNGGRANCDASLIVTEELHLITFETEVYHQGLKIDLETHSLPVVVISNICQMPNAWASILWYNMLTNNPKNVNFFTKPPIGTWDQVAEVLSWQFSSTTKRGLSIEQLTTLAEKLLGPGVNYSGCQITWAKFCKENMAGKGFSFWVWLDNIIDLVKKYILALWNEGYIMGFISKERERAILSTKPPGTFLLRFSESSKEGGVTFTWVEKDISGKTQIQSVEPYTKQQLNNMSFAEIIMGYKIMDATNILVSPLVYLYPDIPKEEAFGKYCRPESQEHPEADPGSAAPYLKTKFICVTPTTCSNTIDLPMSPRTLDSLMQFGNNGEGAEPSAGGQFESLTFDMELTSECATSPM
Method in brief: (§2)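 Whole-cell lysates of treated MDA-MB-231 cells; 40 µg protein per lane run on 10% SDS-PAGE and transferred to nitrocellulose. Blocked in 5% milk/1% Tween 20 in TBS. Probed for pSTAT3-Y705 (1:3000), STAT3 (1:2000) and cleaved caspase-3 (1:2000), with β-actin as loading reference. Secondary antibody at 1:4000, ECL detection.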

[9] = system: MDA-MB-231; assay: Antiproliferative activity against human MDA-MB-231 cells assessed as change in cell morphology after 48 hrs by light microscopy; assay type: functional, cell-based
[10] = molecular target: Signal transducer and activator of transcription 3 (Homo sapiens) (UniProt P40763); assay: Inhibition of STAT3 phosphorylation at Tyr-705 in human MDA-MB-231 cells at 5 uM after 48 hrs by Western blot analysis; assay type: cell-based; method in brief: as §2
[11] = system: MDA-MB-231; assay: Induction of apoptosis in human MDA-MB-231 cells assessed as dead cells at 2.5 uM after 48 hrs by annexin V-based flow cytometry (reference value: 0.24 %); assay type: functional
[12] = system: MDA-MB-231; assay: Cell cycle arrest in human MDA-MB-231 cells assessed as accumulation at G2/M phase at 2.5 uM after 24 hrs by flow cytometry (reference value: 25.1 %); assay type: functional
[13] = system: MDA-MB-231; assay: Induction of apoptosis in human MDA-MB-231 cells assessed as early apoptotic cells at 2.5 uM after 48 hrs by annexin V-based flow cytometry (reference value: 4.16 %); assay type: functional
[14] = system: MDA-MB-231; assay: Induction of apoptosis in human MDA-MB-231 cells assessed as viable cells at 2.5 uM after 48 hrs by annexin V-based flow cytometry (reference value: 90.62 %); assay type: functional; settings: MDA-MB-231, 48 h, read-out: Activity
[15] = system: MDA-MB-231; assay: Cell cycle arrest in human MDA-MB-231 cells assessed as accumulation at G2/M phase at 5 uM after 24 hrs by flow cytometry (reference value: 25.1 %); assay type: functional
[16] = system: MDA-MB-231; assay: Cell cycle arrest in human MDA-MB-231 cells assessed as accumulation at S phase at 1 uM after 24 hrs by flow cytometry (reference value: 16.7 %); assay type: functional
[17] = system: MDA-MB-231; assay: Induction of apoptosis in human MDA-MB-231 cells assessed as early apoptotic cells at 1 uM after 48 hrs by annexin V-based flow cytometry (reference value: 4.16 %); assay type: functional
[18] = molecular target: Signal transducer and activator of transcription 3 (Homo sapiens) (UniProt P40763); assay: Inhibition of STAT3 promoter activity in human MDA-MB-231 cells at 5 uM after 24 hrs by luciferase reporter gene assay relative to control; assay type: cell-based
Method in brief: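 MDA-MB-231 cells seeded at 5×10^4/well in RPMI-1640 with 10% FBS and were transiently transfected 4 h after plating. Each well received 0.5 μg DNA: pSTAT3-Luc (95%) and renilla control vector (5%). Compound was added 5 h post-transfection for 24 h. Read-out is dual luciferase, as firefly/renilla ratio relative to DMSO control. Triplicate wells; representative of ≥3 independent experiments.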

[19] = system: MDA-MB-231; assay: Cell cycle arrest in human MDA-MB-231 cells assessed as accumulation at G2/M phase at 1 uM after 24 hrs by flow cytometry (reference value: 25.1 %); assay type: functional
[20] = system: MDA-MB-231; assay: Induction of apoptosis in human MDA-MB-231 cells assessed as viable cells at 5 uM after 48 hrs by annexin V-based flow cytometry (reference value: 90.62 %); assay type: functional; settings: MDA-MB-231, 48 h, read-out: Activity
[21] = system: MDA-MB-231; assay: Cell cycle arrest in human MDA-MB-231 cells assessed as accumulation at S phase at 2.5 uM after 24 hrs by flow cytometry (reference value: 16.7 %); assay type: functional
[22] = system: MDA-MB-231; assay: Cell cycle arrest in human MDA-MB-231 cells assessed as accumulation at S phase at 5 uM after 24 hrs by flow cytometry (reference value: 16.7 %); assay type: functional
[23] = system: MDA-MB-231; assay: Induction of apoptosis in human MDA-MB-231 cells assessed as late apoptotic cells at 5 uM after 48 hrs by annexin V-based flow cytometry (reference value: 4.98 %); assay type: functional
[24] = system: MDA-MB-231; assay: Induction of apoptosis in human MDA-MB-231 cells assessed as dead cells at 5 uM after 48 hrs by annexin V-based flow cytometry (reference value: 0.24 %); assay type: functional
[25] = system: MDA-MB-231; assay: Cell cycle arrest in human MDA-MB-231 cells assessed as accumulation at G0/G1 phase at 2.5 uM after 24 hrs by flow cytometry (reference value: 53.6 %); assay type: functional
[26] = system: MDA-MB-231; assay: Cell cycle arrest in human MDA-MB-231 cells assessed as accumulation at G0/G1 phase at 5 uM after 24 hrs by flow cytometry (reference value: 53.6 %); assay type: functional
[27] = molecular target: Signal transducer and activator of transcription 3 (Homo sapiens) (UniProt P40763); assay: Inhibition of STAT3 phosphorylation at Tyr-705 in human MDA-MB-231 cells at 5 uM after 24 hrs by Western blot analysis; assay type: cell-based; method in brief: as §2
[28] = system: MDA-MB-231; assay: Induction of apoptosis in human MDA-MB-231 cells assessed as late apoptotic cells at 1 uM after 48 hrs by annexin V-based flow cytometry (reference value: 4.98 %); assay type: functional
[29] = system: MDA-MB-231; assay: Induction of apoptosis in human MDA-MB-231 cells assessed as late apoptotic cells at 2.5 uM after 48 hrs by annexin V-based flow cytometry (reference value: 4.98 %); assay type: functional
[30] = system: MDA-MB-231; assay: Induction of apoptosis in human MDA-MB-231 cells assessed as caspase-3 cleavage at 5 uM after 24 to 48 hrs by Western blot analysis; assay type: functional, cell-based; method in brief: as §2
[31] = system: MDA-MB-231; assay: Cell cycle arrest in human MDA-MB-231 cells assessed as accumulation at G0/G1 phase at 1 uM after 24 hrs by flow cytometry (reference value: 53.6 %); assay type: functional
[32] = molecular target: Signal transducer and activator of transcription 3 (Homo sapiens) (UniProt P40763); assay: Inhibition of total STAT3 protein expression in human MDA-MB-231 cells at 5 uM after 48 hrs by Western blot analysis; assay type: cell-based; method in brief: as §2
[33] = system: Mus musculus; assay: Toxicity in human MDA-MB-231 cells xenografted immunodeficient nude mouse assessed as change in body weight at 50 mg/kg, po; settings: in vivo
[34] = system: MDA-MB-231; assay: Induction of apoptosis in human MDA-MB-231 cells assessed as viable cells at 1 uM after 48 hrs by annexin V-based flow cytometry (reference value: 90.62 %); assay type: functional; settings: MDA-MB-231, 48 h, read-out: Activity
[35] = system: MDA-MB-231; assay: Antitumor activity against human MDA-MB-231 cells xenografted in immunodeficient nude mouse assessed as reduction in tumor volume at 50 mg/kg, po administered 5 days a week; assay type: functional, organism-based; parameters: dose 50 mg/kg
Method in brief: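 Female nude mice aged 4–6 weeks were used, housed in a barrier unit. Each mouse received 2.5×10^6 fresh MDA-MB-231 cells in 100 µL PBS into the 3rd mammary fat pad (orthotopic). Mice were randomized into 2 groups of 6–7. Oral dosing or vehicle (50% DMSO/50% PEG) started once tumors reached 200 mm³. Tumor volume measured daily, calculated as 0.5×L×W².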

`C[C@H](NC(=O)c1cc(Cl)ccc1O)c1ccccc1` gave an IC50 [1] of 8.44 µM, an IC50 [2] of 0.9 µM and an IC50 [3] of 8.88 µM. It also gave an IC50 [4] of 7.54 µM.
In the case of `O=C(Nc1ccc2c(c1)S(=O)(=O)C=C2)c1ccnc(-c2ccccc2)c1`, the IC50 [1] is reported as 3.35 µM, the IC50 [2] is reported as 3.78 µM and the IC50 [3] is reported as 1.85 µM. For the same compound, the IC50 [4] was 1.3 µM.
For `O=C(Nc1ccc2c(c1)S(=O)(=O)C=C2)c1c2ccccc2nc2ccccc12`, the IC50 [1] was greater than 10 µM, the IC50 [2] was greater than 10 µM and the IC50 [3] was greater than 10 µM. For the same compound, the IC50 [4] was greater than 10 µM.
`O=C(Nc1ccc2c(c1)S(=O)(=O)C=C2)c1ccncc1` was tested, and the IC50 [2] was greater than 10 µM and the IC50 [3] was greater than 10 µM.
In the case of `C[C@H](NC(=O)c1cc(-c2ccccc2)nc2ccccc12)c1ccccc1`, the IC50 [1] is reported as greater than 10 µM, the IC50 [2] is reported as 2.24 µM and the IC50 [3] is reported as 86 µM. For the same compound, the IC50 [4] was greater than 10 µM.
Compound `O=C(Nc1ccc2c(c1)S(=O)(=O)C=C2)c1cc(Cl)ccc1O` has an IC50 [1] of 2.34 µM, an IC50 [2] of 0.91 µM and an IC50 [3] of 1.64 µM. For the same compound, the IC50 [4] was 1.92 µM.
`O=C(Nc1ccc2c(c1)S(=O)(=O)C=C2)c1cc(-c2ccccc2)nc(-c2ccccc2)c1` was tested, and the IC50 [1] was 0.31 µM, the IC50 [2] was 0.65 µM and the IC50 [3] was 0.45 µM. It also gave an IC50 [4] of 0.12 µM.
`N#CCC(=O)Nc1ccc2c(c1)S(=O)(=O)C=C2` was tested, and the IC50 [2] was greater than 10 µM and the IC50 [3] was greater than 10 µM.
In the case of `O=C(Nc1nnc(-c2ccco2)o1)c1cc(Cl)ccc1O`, the IC50 [1] is reported as greater than 10 µM, the IC50 [2] is reported as greater than 10 µM and the IC50 [3] is reported as greater than 10 µM. It also gave an IC50 [4] greater than 10 µM.
`O=C(Nc1ccc2c(c1)S(=O)(=O)C=C2)c1cc(-c2ccccc2)nc2ccccc12` was tested, and the Activity [5] was 0.67%, the IC50 [1] was 0.26 µM and the Activity [6] was “Dose-dependent effect”. The Activity [7] was 66.12%, the inhibition [8] was “Active” and the Activity [9] was “Dose-dependent effect”. The inhibition [10] was “Active”, the Activity [11] was 0.32% and the Activity [12] was 27.5%. For the same compound, the Activity [13] was 28.53%, the viability at 2.5 µM [14] was 57.8% and the Activity [15] was 25.8%. It also gave an Activity [16] of 16.5%, an IC50 [2] of 0.1 µM and an Activity [17] of 9.31%. The inhibition [18] was 65%, the IC50 [3] was 0.29 µM and the Activity [19] was 27.6%. The viability at 5 µM [20] was 19.5%, the Activity [21] was 21.9% and the Activity [22] was 26.2%. It also gave an Activity [23] of 14.21%, an Activity [24] of 0.14% and an Activity [25] of 43.7%. The Activity [26] was 34.1%, the inhibition [27] was “Active” and the Activity [28] was 9.26%. For the same compound, the Activity [29] was 13.32%, the IC50 [4] was 1.25 µM and the Activity [30] was “Active”. For the same compound, the Activity [31] was 51.5%, the inhibition [32] was “Active” and the Activity [33] was “Non-toxic”. For the same compound, the viability at 1 µM [34] was 80.8% and the Activity [35] was “Active”.
With `N#C/C(=C\c1cccc(Br)n1)C(=O)Nc1ccc2c(c1)S(=O)(=O)C=C2` the IC50 [1] was 1.64 µM, the IC50 [2] was 3.31 µM and the IC50 [3] was 1.53 µM. It also gave an IC50 [4] of 1.54 µM.
In the case of `O=C(Nc1ccc2c(c1)S(=O)(=O)C=C2)c1ccnc2ccccc12`, the IC50 [1] is reported as 7.92 µM, the IC50 [2] is reported as 2.97 µM and the IC50 [3] is reported as 6.21 µM. The IC50 [4] was 6.97 µM.
